Assays:
[1] = Drug level in rabbit cervical tissue at 0.5 ml/day administered intravaginally for 7 days measured 24 hrs after final dose by […]; type: ADME, Oryctolagus cuniculus; conditions: read-out: Drug uptake
How it was run: (§1)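 Six female rabbits received 0.5 ml/day of [14C]dapivirine gel (nominal 0.09 mg/ml, 15 μCi/ml) intravaginally once daily for 7 days by feeding tube inserted about 6 cm, with a collar for about 8 h. Two rabbits per time point were killed at 1, 8 and 24 h after the final dose. PBS-rinsed vaginal wall and ectocervix were homogenized in 2:1 H2O-ACN and extracted with t-butylmethylether. A single LC-MS/MS run was used (0.250–250 ng/g; 10-point weighted quadratic calibration).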

Plasma [2] = assay: Drug level in rhesus monkey plasma at 1 ml/day administered intravaginally for 7 days by LC-MS/MS analysis; type: ADME, cell-free, Macaca mulatta; conditions: other, 168 h, in the assay text read “liquid scintillation counting” for “LC-MS/MS analysis”
[3] = Drug level in rhesus monkey ileac lymph node at 1 ml/day administered intravaginally for 7 days measured 24 hrs after final dose by LC-MS/MS analysis; type: ADME, tissue-based, Macaca mulatta; conditions: read-out: Drug uptake
How it was run: (§2)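 Nine female macaques were sedated with ketamine (5–20 mg/kg) and given 1 ml/day of [14C]dapivirine gel (nominal 0.09 mg/ml, 15 μCi/ml) intravaginally once daily for 7 days. Three animals per time point were killed (iv pentobarbital, 65 mg/kg) at 1, 24 and 48 h after the final dose. Vaginal wall, ectocervix, and inguinal and iliac lymph nodes were assayed by LC-MS/MS (0.250–250 ng/g). Values below LLOQ were set to 0 for means.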

[4] = Drug level in rabbit vaginal tissue at 0.5 ml/day administered intravaginally for 7 days measured 1 hr after final dose by […]; type: ADME, Oryctolagus cuniculus, Vagina; conditions: read-out: Drug uptake; how it was run: as §1
[5] = Drug level in rhesus monkey vaginal tissue at 1 ml/day administered intravaginally for 7 days measured 48 hrs after final dose by LC-MS/MS analysis; type: ADME, Macaca mulatta, Vagina; conditions: read-out: Drug uptake; how it was run: as §2
[6] = Drug level in rhesus monkey vaginal tissue at 1 ml/day administered intravaginally for 7 days measured 24 hrs after final dose by LC-MS/MS analysis; type: ADME, Macaca mulatta, Vagina; conditions: read-out: Drug uptake; how it was run: as §2
[7] = Drug level in rhesus monkey ileac lymph node at 1 ml/day administered intravaginally for 7 days measured 48 hrs after final dose by LC-MS/MS analysis; type: ADME, tissue-based, Macaca mulatta; conditions: read-out: Drug uptake; how it was run: as §2
[8] = Drug level in rhesus monkey inguinal lymph node at 1 ml/day administered intravaginally for 7 days measured 48 hrs after final dose by LC-MS/MS analysis; type: ADME, tissue-based, Macaca mulatta; conditions: read-out: Drug uptake; how it was run: as §2
Plasma [9] = assay: Drug level in rabbit plasma at 0.5 ml/day administered intravaginally for 7 days by liquid scintillation counting; conditions: other, 168 h
[10] = Drug level in rhesus monkey inguinal lymph node at 1 ml/day administered intravaginally for 7 days measured 24 hrs after final dose by LC-MS/MS analysis; type: ADME, tissue-based, Macaca mulatta; conditions: read-out: Drug uptake; how it was run: as §2
[11] = Drug level in rhesus monkey cervical tissue at 1 ml/day administered intravaginally for 7 days measured 48 hrs after final dose by LC-MS/MS analysis; type: ADME, Macaca mulatta; conditions: read-out: Drug uptake; how it was run: as §2
[12] = Drug level in rhesus monkey cervical tissue at 1 ml/day administered intravaginally for 7 days measured 1 hr after final dose by LC-MS/MS analysis; type: ADME, Macaca mulatta; conditions: read-out: Drug uptake; how it was run: as §2
[13] = Drug level in rhesus monkey inguinal lymph node at 1 ml/day administered intravaginally for 7 days measured 1 hr after final dose by LC-MS/MS analysis; type: ADME, tissue-based, Macaca mulatta; conditions: read-out: Drug uptake; how it was run: as §2
[14] = Drug level in rhesus monkey cervical tissue at 1 ml/day administered intravaginally for 7 days measured 24 hrs after final dose by LC-MS/MS analysis; type: ADME, Macaca mulatta; conditions: read-out: Drug uptake; how it was run: as §2
[15] = Drug level in rhesus monkey ileac lymph node at 1 ml/day administered intravaginally for 7 days measured 1 hr after final dose by LC-MS/MS analysis; type: ADME, tissue-based, Macaca mulatta; conditions: read-out: Drug uptake; how it was run: as §2
[16] = Drug level in rhesus monkey vaginal tissue at 1 ml/day administered intravaginally 7 days measured 1 hr after final dose by LC-MS/MS analysis; type: ADME, Macaca mulatta, Vagina; conditions: read-out: Drug uptake; how it was run: as §2

concentration at 24 h [1]: ≥ 2.5 ng/g
Drug uptake (Plasma [2]): <= 83 dpm/ml
concentration at 24 h [3]: 11.6 ng/g
concentration at 1 h [4]: > 3000 ng/g
concentration at 48 h [5]: 515 ng/g
concentration at 24 h [6]: 1160 ng/g
concentration at 48 h [7]: 1.16 ng/g
concentration at 48 h [8]: 0.48 ng/g
Drug uptake (Plasma [9]): 246 dpm/ml
concentration at 24 h [10]: 1.77 ng/g
concentration at 48 h [11]: 81 ng/g
concentration at 1 h [12]: 2400 ng/g
concentration at 1 h [13]: 10.6 ng/g
concentration at 24 h [14]: 271 ng/g
concentration at 1 h [15]: 14.9 ng/g
concentration at 1 h [16]: 4260 ng/g
SMILES: Cc1cc(C)c(Nc2ccnc(Nc3ccc([14C]#N)cc3)n2)c(C)c1 [[14C]DAPIVIRINE]

— ChEMBL document CHEMBL1255242, “Concentrations of dapivirine in the rhesus macaque and rabbit following once daily intravaginal administration of a gel formulation of [14C]dapivirine for 7 days” (Antimicrob Agents Chemother, 2008)
